Data taken from ChEMBL document CHEMBL1177660, “Discovery of novel purine derivatives with potent and selective inhibitory activity against c-Src tyrosine kinase” (Bioorg Med Chem, 2010).

Tests used:
[1] = target: T1, Proto-oncogene tyrosine-protein kinase Src (Homo sapiens, UniProt P12931); test: Inhibition cSRC
[2] = target: T1, Proto-oncogene tyrosine-protein kinase Src; test: Inhibition of human SRC-mediated migration of human MDA-MB-231 cells by wound-healing assay
[3] = target: T2, Mast/stem cell growth factor receptor Kit (Homo sapiens, UniProt P10721); test: Inhibition kit
T2 sequence (P10721 whole entry): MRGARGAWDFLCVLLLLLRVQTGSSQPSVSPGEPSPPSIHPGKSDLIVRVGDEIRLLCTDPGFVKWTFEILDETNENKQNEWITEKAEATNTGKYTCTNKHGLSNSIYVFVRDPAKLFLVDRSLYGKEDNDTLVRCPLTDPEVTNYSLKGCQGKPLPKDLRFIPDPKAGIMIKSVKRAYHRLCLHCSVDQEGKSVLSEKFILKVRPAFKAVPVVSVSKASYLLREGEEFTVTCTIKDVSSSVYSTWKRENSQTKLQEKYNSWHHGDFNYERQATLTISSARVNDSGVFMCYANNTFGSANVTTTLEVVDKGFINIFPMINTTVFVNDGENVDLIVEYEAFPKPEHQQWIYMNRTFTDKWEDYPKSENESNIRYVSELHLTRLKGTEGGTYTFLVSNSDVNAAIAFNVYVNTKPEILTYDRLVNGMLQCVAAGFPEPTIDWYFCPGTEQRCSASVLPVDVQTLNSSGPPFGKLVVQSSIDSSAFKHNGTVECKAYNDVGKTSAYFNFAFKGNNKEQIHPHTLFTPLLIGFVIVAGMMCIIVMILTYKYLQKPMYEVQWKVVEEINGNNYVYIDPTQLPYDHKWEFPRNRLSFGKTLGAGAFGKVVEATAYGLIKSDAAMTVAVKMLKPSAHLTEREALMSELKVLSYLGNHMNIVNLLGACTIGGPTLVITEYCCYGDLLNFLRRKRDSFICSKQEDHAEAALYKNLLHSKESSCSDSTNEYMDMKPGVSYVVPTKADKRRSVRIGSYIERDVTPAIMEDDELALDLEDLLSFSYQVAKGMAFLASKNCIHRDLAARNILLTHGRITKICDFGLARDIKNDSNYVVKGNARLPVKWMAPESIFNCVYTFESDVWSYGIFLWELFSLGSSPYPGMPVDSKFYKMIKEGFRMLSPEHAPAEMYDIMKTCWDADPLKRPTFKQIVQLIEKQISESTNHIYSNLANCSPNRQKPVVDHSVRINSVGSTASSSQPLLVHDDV
In short: (§1)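 Purified kinases assayed by ELISA on wells coated with 20 µg/mL poly(Glu,Tyr)4:1. Detected with PY99 anti-phosphotyrosine, HRP anti-mouse IgG and o-phenylenediamine; A492.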

[4] = target: Fibroblast growth factor receptor 1 (Homo sapiens) (UniProt P11362); test: Inhibition FGFR1 at 10 uM; in short: as §1
[5] = target: T3, Tyrosine-protein kinase ABL1 (Homo sapiens, UniProt P00519); test: Inhibition cABl; in short: as §1
T3 sequence (P00519 whole entry): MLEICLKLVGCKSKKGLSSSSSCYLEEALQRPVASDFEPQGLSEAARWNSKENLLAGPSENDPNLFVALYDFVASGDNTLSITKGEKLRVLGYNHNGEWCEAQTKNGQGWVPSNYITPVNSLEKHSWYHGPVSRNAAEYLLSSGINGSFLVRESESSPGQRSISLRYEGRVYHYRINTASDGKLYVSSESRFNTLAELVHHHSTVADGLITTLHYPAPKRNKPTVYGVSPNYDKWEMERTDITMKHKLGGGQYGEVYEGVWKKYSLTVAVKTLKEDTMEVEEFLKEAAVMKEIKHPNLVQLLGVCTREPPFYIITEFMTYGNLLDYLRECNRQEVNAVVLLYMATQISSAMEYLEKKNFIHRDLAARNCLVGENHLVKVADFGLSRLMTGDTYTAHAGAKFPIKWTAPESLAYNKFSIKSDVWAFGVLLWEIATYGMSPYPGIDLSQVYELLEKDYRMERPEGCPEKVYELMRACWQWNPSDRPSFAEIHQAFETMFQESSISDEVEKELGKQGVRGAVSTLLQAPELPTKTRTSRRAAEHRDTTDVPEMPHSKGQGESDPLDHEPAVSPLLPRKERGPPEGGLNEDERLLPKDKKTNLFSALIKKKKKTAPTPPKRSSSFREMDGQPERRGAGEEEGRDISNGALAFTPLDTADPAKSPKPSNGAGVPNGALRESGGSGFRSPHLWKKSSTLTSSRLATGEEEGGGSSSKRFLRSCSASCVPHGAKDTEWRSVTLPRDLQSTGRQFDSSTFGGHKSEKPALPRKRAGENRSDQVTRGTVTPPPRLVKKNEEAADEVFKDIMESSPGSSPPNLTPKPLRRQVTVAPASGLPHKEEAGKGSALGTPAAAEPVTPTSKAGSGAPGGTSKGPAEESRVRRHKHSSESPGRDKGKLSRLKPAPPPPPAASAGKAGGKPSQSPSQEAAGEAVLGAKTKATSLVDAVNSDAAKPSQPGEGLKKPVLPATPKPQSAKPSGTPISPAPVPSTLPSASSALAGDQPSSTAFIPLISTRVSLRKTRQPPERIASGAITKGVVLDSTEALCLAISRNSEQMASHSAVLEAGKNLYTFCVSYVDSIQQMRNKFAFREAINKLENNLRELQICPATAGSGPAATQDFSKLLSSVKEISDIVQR

[6] = target: T4, Ephrin type-B receptor 2 (Homo sapiens) (UniProt P29323); test: Inhibition EphB2 at 10 uM; in short: as §1
T4 sequence (whole entry): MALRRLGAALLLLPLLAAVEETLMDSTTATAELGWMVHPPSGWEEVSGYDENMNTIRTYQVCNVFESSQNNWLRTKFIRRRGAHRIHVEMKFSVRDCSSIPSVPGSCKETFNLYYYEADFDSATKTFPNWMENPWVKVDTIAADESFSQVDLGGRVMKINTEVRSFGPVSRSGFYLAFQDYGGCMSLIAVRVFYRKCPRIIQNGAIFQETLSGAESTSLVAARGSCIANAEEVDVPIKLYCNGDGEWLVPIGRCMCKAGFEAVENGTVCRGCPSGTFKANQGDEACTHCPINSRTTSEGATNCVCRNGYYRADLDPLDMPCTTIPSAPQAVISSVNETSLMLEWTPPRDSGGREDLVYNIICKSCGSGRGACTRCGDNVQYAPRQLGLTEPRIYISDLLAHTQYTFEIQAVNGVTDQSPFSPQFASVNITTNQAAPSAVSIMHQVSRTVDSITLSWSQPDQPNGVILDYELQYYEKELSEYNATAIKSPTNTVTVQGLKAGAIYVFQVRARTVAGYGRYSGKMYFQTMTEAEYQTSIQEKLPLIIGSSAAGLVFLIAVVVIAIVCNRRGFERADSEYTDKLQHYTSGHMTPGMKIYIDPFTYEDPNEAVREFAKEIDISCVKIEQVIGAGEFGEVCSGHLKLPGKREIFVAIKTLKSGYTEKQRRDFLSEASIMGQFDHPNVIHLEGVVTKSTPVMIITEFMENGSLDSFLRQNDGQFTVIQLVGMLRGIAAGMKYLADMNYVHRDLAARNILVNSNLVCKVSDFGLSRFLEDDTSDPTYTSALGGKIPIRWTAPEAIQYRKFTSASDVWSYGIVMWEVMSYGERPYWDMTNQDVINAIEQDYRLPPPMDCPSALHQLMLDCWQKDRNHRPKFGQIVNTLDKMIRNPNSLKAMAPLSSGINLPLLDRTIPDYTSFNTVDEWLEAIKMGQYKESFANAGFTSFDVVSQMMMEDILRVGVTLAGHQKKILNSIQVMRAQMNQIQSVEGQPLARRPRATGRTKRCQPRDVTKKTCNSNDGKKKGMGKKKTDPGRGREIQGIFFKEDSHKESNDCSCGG

[7] = target: Receptor tyrosine-protein kinase erbB-2 (Homo sapiens) (UniProt P04626); test: Inhibition ErbB2 at 10 uM; in short: as §1
[8] = target: T2, Mast/stem cell growth factor receptor Kit; test: Inhibition kit at 10 uM; in short: as §1
[9] = target: Platelet-derived growth factor receptor beta (Homo sapiens) (UniProt P09619); test: Inhibition PDGFRbeta at 10 uM; in short: as §1
[10] = target: Focal adhesion kinase 1 (Homo sapiens) (UniProt Q05397); test: Inhibition of FAK phosphorylation in human MDA-MB-231 cells by Western blotting; assay type: cell-based
Sequence of Focal adhesion kinase 1 (Homo sapiens) (Q05397 2-1052 limits assumed): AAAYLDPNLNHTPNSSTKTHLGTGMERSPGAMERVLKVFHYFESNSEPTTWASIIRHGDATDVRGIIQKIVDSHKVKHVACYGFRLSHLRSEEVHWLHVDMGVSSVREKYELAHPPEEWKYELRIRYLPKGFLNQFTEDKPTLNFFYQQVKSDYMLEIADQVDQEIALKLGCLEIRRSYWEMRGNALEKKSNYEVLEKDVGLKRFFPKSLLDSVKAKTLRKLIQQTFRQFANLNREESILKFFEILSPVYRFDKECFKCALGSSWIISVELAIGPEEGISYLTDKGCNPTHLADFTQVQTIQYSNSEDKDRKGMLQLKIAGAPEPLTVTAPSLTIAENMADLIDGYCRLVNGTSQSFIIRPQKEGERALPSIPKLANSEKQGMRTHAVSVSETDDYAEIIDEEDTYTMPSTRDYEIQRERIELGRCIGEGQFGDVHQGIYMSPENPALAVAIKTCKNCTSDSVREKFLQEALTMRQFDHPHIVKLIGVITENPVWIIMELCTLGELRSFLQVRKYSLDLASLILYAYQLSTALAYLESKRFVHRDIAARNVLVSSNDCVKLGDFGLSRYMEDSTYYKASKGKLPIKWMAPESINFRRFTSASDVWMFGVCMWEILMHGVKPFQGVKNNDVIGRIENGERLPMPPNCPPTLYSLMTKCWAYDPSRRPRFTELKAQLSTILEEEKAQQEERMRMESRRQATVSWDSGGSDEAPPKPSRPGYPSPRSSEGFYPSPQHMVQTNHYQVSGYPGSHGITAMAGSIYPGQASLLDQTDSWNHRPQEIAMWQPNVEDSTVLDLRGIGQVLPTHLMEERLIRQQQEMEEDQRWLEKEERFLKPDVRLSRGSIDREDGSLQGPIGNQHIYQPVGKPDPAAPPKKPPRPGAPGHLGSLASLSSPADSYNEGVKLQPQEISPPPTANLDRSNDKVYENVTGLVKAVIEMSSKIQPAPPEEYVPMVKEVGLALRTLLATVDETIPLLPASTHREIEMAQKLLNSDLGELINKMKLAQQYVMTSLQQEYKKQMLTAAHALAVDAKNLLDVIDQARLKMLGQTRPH
In short: (§2)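 MDA-MB-231 cells, 4.5×10^5 per well, plated overnight. Then exposed for 24 h to 1, 3 or 10 µM compound or DMSO alone. Western blot probed p-Src (Tyr416), total Src, p-FAK (Tyr861), FAK and GAPDH. Three independent blots.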

[11] = target: Vascular endothelial growth factor receptor 1 (Homo sapiens) (UniProt P17948); test: Inhibition VEGFR1 at 10 uM; in short: as §1
[12] = target: T1, Proto-oncogene tyrosine-protein kinase Src; test: Inhibition of human SRC-mediated invasion of human MDA-MB-231 cells; assay type: cell-based
In short: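 Matrigel-coated (1 mg/mL) Transwell filters, 8 lm pores, with 10% FBS in the lower chamber. MDA-MB-231 cells and compound or DMSO were added together to the upper chamber and invaded 18 h at 37 °C. Non-invaded cells were removed. Invaded cells were stained with crystal violet, extracted with 10% acetic acid and read at 595 nm. Mean of three experiments, SD.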

[13] = target: Ephrin type-A receptor 2 (Homo sapiens) (UniProt P29317); test: Inhibition EphA2 at 10 uM; in short: as §1
[14] = target: Fibroblast growth factor receptor 2 (Homo sapiens) (UniProt P21802); conditions: 10 uM
Sequence of Fibroblast growth factor receptor 2 (Homo sapiens) (P21802 22-821 limits assumed): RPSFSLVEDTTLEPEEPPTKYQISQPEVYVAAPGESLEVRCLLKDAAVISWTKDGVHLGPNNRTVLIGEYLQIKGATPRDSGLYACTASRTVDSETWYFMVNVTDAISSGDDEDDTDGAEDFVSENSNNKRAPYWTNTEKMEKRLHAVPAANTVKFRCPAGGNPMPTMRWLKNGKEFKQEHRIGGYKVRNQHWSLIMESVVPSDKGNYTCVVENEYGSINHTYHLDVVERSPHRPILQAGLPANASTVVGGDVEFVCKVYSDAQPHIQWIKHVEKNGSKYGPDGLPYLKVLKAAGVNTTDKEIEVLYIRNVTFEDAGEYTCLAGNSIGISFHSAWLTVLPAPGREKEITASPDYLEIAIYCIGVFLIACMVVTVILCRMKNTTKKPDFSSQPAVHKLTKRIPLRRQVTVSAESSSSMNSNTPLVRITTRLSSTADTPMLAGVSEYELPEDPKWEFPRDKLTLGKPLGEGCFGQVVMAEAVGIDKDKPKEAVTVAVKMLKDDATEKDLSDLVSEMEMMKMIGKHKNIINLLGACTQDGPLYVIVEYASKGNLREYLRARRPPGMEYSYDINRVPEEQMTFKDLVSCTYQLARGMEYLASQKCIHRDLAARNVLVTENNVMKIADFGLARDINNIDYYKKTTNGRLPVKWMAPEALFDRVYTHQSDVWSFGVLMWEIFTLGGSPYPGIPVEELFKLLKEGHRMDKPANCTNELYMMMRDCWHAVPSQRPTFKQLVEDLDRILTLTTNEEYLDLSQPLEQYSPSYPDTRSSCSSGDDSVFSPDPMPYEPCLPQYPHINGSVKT

[15] = target: Hepatocyte growth factor receptor (Homo sapiens) (UniProt P08581); conditions: 10 uM
[16] = target: Vascular endothelial growth factor receptor 2 (Homo sapiens) (UniProt P35968); test: Inhibition KDR at 10 uM; in short: as §1
[17] = target: T3, Tyrosine-protein kinase ABL1; test: Inhibition cABl at 10 uM; in short: as §1
[18] = target: T1, Proto-oncogene tyrosine-protein kinase Src; test: Inhibition of SRC phosphorylation in human MDA-MB-231 cells; assay type: cell-based; in short: as §2
MDA-MB-231 = test: Antiproliferative activity against human MDA-MB-231 cells assessed as viability after 24 hrs by MTT assay; assay type: functional
In short: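 MDA-MB-231 cells (ATCC; L15 medium, 10% FBS, 37 °C, 5% CO2) exposed to test concentrations for 24 h; viability scored by MTT.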

[19] = target: T1, Proto-oncogene tyrosine-protein kinase Src; test: Inhibition cSRC at 10 uM; in short: as §1

T1 sequence (P12931 2-536 limits assumed): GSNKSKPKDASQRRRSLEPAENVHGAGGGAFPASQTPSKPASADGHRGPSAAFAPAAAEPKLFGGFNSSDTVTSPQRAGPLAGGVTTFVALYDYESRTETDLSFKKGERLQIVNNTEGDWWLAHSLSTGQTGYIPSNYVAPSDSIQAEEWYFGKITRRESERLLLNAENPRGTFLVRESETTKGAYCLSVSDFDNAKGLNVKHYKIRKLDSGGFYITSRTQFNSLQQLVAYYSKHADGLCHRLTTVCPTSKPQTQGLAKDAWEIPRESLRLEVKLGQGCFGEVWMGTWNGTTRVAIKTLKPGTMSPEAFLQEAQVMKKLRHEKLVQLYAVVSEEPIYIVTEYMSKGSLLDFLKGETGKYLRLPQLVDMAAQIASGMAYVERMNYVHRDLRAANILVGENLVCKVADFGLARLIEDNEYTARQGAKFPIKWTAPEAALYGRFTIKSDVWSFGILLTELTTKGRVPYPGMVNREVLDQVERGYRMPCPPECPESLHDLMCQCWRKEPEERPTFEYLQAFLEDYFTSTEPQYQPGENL

| IC50 [1] [µM] | SMILES | further results |
| --- | --- | --- |
| 0.45 | Brc1ccc(Nc2nc(N3CCOCC3)nc3[nH]cnc23)cc1 | – |
| 2.43 | COc1ccc(Nc2nc(N3CCNCC3)nc3nc[nH]c23)cc1 | – |
| 0.95 | O=[N+]([O-])c1cccc(Nc2nc(N3CCNCC3)nc3nc[nH]c23)c1 | – |
| 0.13 | COc1ccc(Nc2nc(N3CCOCC3)nc3[nH]cnc23)cc1 | – |
| 0.02 | NS(=O)(=O)c1ccc(Nc2nc(N3CCOCC3)nc3[nH]cnc23)cc1 | inhibition [2]: Dose-dependent effect; IC50 [3]: 1.35 µM; inhibition [4]: 48.7%; IC50 [5]: 6 µM; inhibition [6]: 11.5%; inhibition [7]: 43.1%; inhibition [8]: 83.1%; inhibition [9]: 17.2%; inhibition [10]: Dose-dependent effect; inhibition [11]: 0%; inhibition [12]: Dose-dependent effect; inhibition [13]: 48.7%; inhibition [14]: 4.1%; inhibition [15]: 43.2%; inhibition [16]: 47.2%; inhibition [17]: 73.4%; inhibition [18]: Dose-dependent effect; Activity (MDA-MB-231): > 95% |
| 0.69 | OCCN1CCN(c2nc(Nc3ccc(Cl)cc3)c3[nH]cnc3n2)CC1 | – |
| 2.42 | Cc1cccc(Nc2nc(N3CCNCC3)nc3nc[nH]c23)c1 | – |
| > 10 | Brc1ccc(Nc2nc(N3CCOCC3)nc3c2ncn3Cc2ccccc2)cc1 | inhibition [19]: 10.1% |
| 1.18 | Clc1ccc(Nc2nc(N3CCNCC3)nc3[nH]cnc23)cc1 | – |
| 2.2 | NC(=O)c1ccc(Nc2nc(N3CCNCC3)nc3nc[nH]c23)cc1 | – |
| > 10 | Brc1ccc(Nc2ncnc3c2ncn3Cc2ccccc2)cc1 | inhibition [19]: 6.9% |
| 0.13 | O=[N+]([O-])c1cccc(Nc2nc(N3CCOCC3)nc3[nH]cnc23)c1 | – |
| > 10 | c1ccc(Cn2cnc3c(Nc4ccccc4)nc(N4CCNCC4)nc32)cc1 | inhibition [19]: 35.8% |
| > 10 | c1ccc(Cn2cnc3c(N4CCOCC4)nc(N4CCOCC4)nc32)cc1 | inhibition [19]: 16.4% |
| 0.93 | COc1cccc(Nc2nc(N3CCOCC3)nc3[nH]cnc23)c1 | – |
| 2.55 | Cc1cccc(Nc2nc(N3CCN(CCO)CC3)nc3nc[nH]c23)c1 | – |
| 3.14 | OCCN1CCN(c2nc(Nc3ccccc3)c3nc[nH]c3n2)CC1 | – |
| 1.22 | NC(=O)c1ccc(Nc2nc(N3CCN(CCO)CC3)nc3[nH]cnc23)cc1 | – |
| 0.75 | c1ccc(Nc2nc(N3CCOCC3)nc3[nH]cnc23)cc1 | – |
| > 10 | c1ccc(Cn2cnc3c(Nc4ccccc4)nc(N4CCOCC4)nc32)cc1 | inhibition [19]: 20.2% |
| 0.34 | Clc1ccc(Nc2nc(N3CCOCC3)nc3nc[nH]c23)cc1 | – |
| 1.76 | Brc1ccc(Nc2nc(N3CCNCC3)nc3[nH]cnc23)cc1 | – |
| 1.82 | NS(=O)(=O)c1ccc(Nc2nc(N3CCNCC3)nc3[nH]cnc23)cc1 | – |

| IC50 [1] [µM] | SMILES | further results |
| --- | --- | --- |
| 2.01 | NC(=O)c1ccc(Nc2nc(N3CCOCC3)nc3nc[nH]c23)cc1 | – |
| 0.34 | NS(=O)(=O)c1cccc(Nc2nc(N3CCN(CCO)CC3)nc3nc[nH]c23)c1 | – |
| 1.33 | COc1ccc(Nc2nc(N3CCN(CCO)CC3)nc3nc[nH]c23)cc1 | – |
| – | COc1ccc(Nc2nc(N3CCNCC3)nc3[nH]cnc23)cc1 | inhibition [19]: 90.5% |
| 1.21 | COc1cccc(Nc2nc(N3CCNCC3)nc3nc[nH]c23)c1 | – |
| 0.65 | CC(=O)Nc1ccc(Nc2nc(N3CCOCC3)nc3[nH]cnc23)cc1 | – |
| 0.12 | NS(=O)(=O)c1cccc(Nc2nc(N3CCOCC3)nc3[nH]cnc23)c1 | – |
| – | Cc1cccc(Nc2nc(N3CCNCC3)nc3[nH]cnc23)c1 | inhibition [19]: 86.6% |
| 1.2 | COc1cccc(Nc2nc(N3CCN(CCO)CC3)nc3nc[nH]c23)c1 | – |
| 0.26 | NS(=O)(=O)c1ccc(Nc2nc(N3CCN(CCO)CC3)nc3nc[nH]c23)cc1 | – |
| 0.78 | O=[N+]([O-])c1ccc(Nc2nc(N3CCN(CCO)CC3)nc3nc[nH]c23)cc1 | – |
| 0.34 | O=[N+]([O-])c1cccc(Nc2nc(N3CCN(CCO)CC3)nc3[nH]cnc23)c1 | – |
| > 10 | COc1ccc(Nc2nc(N3CCOCC3)nc3c2ncn3Cc2ccccc2)cc1 | inhibition [19]: 16% |
| 1.59 | CC(=O)Nc1ccc(Nc2nc(N3CCN(CCO)CC3)nc3[nH]cnc23)cc1 | – |
| 1.4 | O=[N+]([O-])c1ccc(Nc2nc(N3CCNCC3)nc3[nH]cnc23)cc1 | – |
| > 10 | c1ccc(Cn2cnc3c(Nc4ccccc4)ncnc32)cc1 | inhibition [19]: 13.9% |
| 0.1 | NS(=O)(=O)c1cccc(Nc2nc(N3CCNCC3)nc3[nH]cnc23)c1 | – |
| 0.39 | O=[N+]([O-])c1ccc(Nc2nc(N3CCOCC3)nc3nc[nH]c23)cc1 | – |
| > 10 | COc1ccc(Nc2nc(N3CCNCC3)nc3c2ncn3Cc2ccccc2)cc1 | inhibition [19]: 22.5% |
| 1.05 | CC(=O)Nc1ccc(Nc2nc(N3CCNCC3)nc3nc[nH]c23)cc1 | – |
| 0.83 | Cc1cccc(Nc2nc(N3CCOCC3)nc3nc[nH]c23)c1 | – |
| > 10 | c1ccc(Cn2cnc3c(N4CCOCC4)ncnc32)cc1 | inhibition [19]: 0% |
